Experiments:
[1] = folding enthalpy; higher = less favourable; fluorescence melt of hairpins on a sequencing array, two-state fit; conditions: sodium 0.088 M
How it was run: (§1)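 On a sequenced MiSeq flow cell, library hairpins with annealed Cy3 and quencher oligos were imaged for Cy3 fluorescence in 2.5 °C steps up to 60 °C, in 50 mM Na-HEPES pH 8.0, 25 mM NaCl. Normalisation used pre-quench Cy3 and control constructs. Bootstrapped two-state fits gave melting temperature and folding enthalpy, combined by inverse variance across four replicates and with fitted temperatures raised by 9.35 °C to match UV melts.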

[2] = melting temperature; fluorescence melt of hairpins on a sequencing array, two-state fit, raised by 9.35 °C to match UV melts; conditions: sodium 0.088 M
How it was run: as §1

GCAATGCGAAAGCCTAGC ((.(.((....)).).))
folding enthalpy [1]: -11.2 kcal/mol | Tm [2]: 26.8 °C

GGGCGTCGAAAGACACCC (((.(((....))).)))
folding enthalpy [1]: -43.8 kcal/mol | Tm [2]: 58.9 °C

GAAGCTGGAAACAACTTC ((((.((....)).))))
folding enthalpy [1]: -24.2 kcal/mol | Tm [2]: 34.9 °C

GGCCCTCGAAAGAGAGCC (((.(((....))).)))
folding enthalpy [1]: -46.6 kcal/mol | Tm [2]: 53.3 °C

GAACTGCGAAAGCATTTC (((.(((....))).)))
folding enthalpy [1]: -20.1 kcal/mol | Tm [2]: 38.7 °C

GTAAATGAAAATTTAC ((((((....))))))
folding enthalpy [1]: -26.1 kcal/mol | Tm [2]: 37.2 °C

GTCCGGGGAAACCTGGGC (.((.((....)).)).)
folding enthalpy [1]: -29.8 kcal/mol | Tm [2]: 48.3 °C

GCGGTCGAAAGACACGC ((((((....))).)))
folding enthalpy [1]: -27.4 kcal/mol | Tm [2]: 61.8 °C

GCAGTGCGAAAGCTTTGC (((..((....))..)))
folding enthalpy [1]: -14 kcal/mol | Tm [2]: 51.2 °C

GCTCGAGGAAACCCGAGC (((((.(....).)))))
folding enthalpy [1]: -30.9 kcal/mol | Tm [2]: 54.3 °C

GTTGGGCGAAAGCCTAAC (((.(((....))).)))
folding enthalpy [1]: -23.1 kcal/mol | Tm [2]: 54.9 °C

GCCATTGCGAAAGCAGGC (((..(((....))))))
folding enthalpy [1]: -19.1 kcal/mol | Tm [2]: 51.4 °C

GTATACGAAAGTATATAC ((((((....)))..)))
folding enthalpy [1]: -14.4 kcal/mol | Tm [2]: 34.7 °C

GACTTGGGAAACCAAATC ((.((((....)))).))
folding enthalpy [1]: -14 kcal/mol | Tm [2]: 28 °C

GTAAACCGAAAGGTCTAC (((.(((....))).)))
folding enthalpy [1]: -19.2 kcal/mol | Tm [2]: 35.6 °C

GAAAGCGAAAGCTATTC ((((((....))).)))
folding enthalpy [1]: -12 kcal/mol | Tm [2]: 30.4 °C

GGCATAGGAAACTATGTC (.(((((....))))).)
folding enthalpy [1]: -35 kcal/mol | Tm [2]: 45.7 °C

GTTTAGGGAAACCTAAGC (.(((((....))))).)
folding enthalpy [1]: -21.8 kcal/mol | Tm [2]: 33.8 °C

GGGACACGAAAGTGACCC (((.(((....))).)))
folding enthalpy [1]: -37.1 kcal/mol | Tm [2]: 62.9 °C

GTGTATCGAAAGATCAC (((.(((....))))))
folding enthalpy [1]: -29.4 kcal/mol | Tm [2]: 46 °C

GGAAGCCGAAAGGCCTCC (((.(((....))).)))
folding enthalpy [1]: -20.2 kcal/mol | Tm [2]: 48.4 °C

CGCGGACGGATCCGCG ((((((....))))))
folding enthalpy [1]: -28.8 kcal/mol | Tm [2]: 68.7 °C

GACGCCGAAAGGCTTGTC ((((((....)))..)))
folding enthalpy [1]: -13.5 kcal/mol | Tm [2]: 41.1 °C

GCCACGGGAAACCGCGGC (((.(((....))).)))
folding enthalpy [1]: -44.5 kcal/mol | Tm [2]: 59.1 °C

GATCTTGGGAAAGATC ((((((....))))))
folding enthalpy [1]: -33.3 kcal/mol | Tm [2]: 49.1 °C

GGAAGACGAAAGTCGTCC (((.(((....))).)))
folding enthalpy [1]: -18.9 kcal/mol | Tm [2]: 56.2 °C

GAGCGACGAAAGTCTCTC (((.(((....))).)))
folding enthalpy [1]: -29.5 kcal/mol | Tm [2]: 46 °C

GCGTAGCGAAAGCTAGGC ((.((((....)))).))
folding enthalpy [1]: -20.9 kcal/mol | Tm [2]: 59.6 °C

GTAGTCGGAAACGATTGC (.(.(((....))).).)
folding enthalpy [1]: -17.2 kcal/mol | Tm [2]: 31.2 °C

GACGAAACGAAAGTTGTC (((..(((....))))))
folding enthalpy [1]: -19.6 kcal/mol | Tm [2]: 35 °C

GCGATACGTCGC ((((....))))
folding enthalpy [1]: -30.6 kcal/mol | Tm [2]: 54.4 °C

GACGCACGAAAGTGGTC (((.(((....))))))
folding enthalpy [1]: -16.9 kcal/mol | Tm [2]: 51.7 °C

GCTAGGGCGAAAGCCAGC (((..(((....))))))
folding enthalpy [1]: -15 kcal/mol | Tm [2]: 48 °C

GATCTAGTATAGATC ((((((...))))))
folding enthalpy [1]: -41.5 kcal/mol | Tm [2]: 49.5 °C

GTACACGGAAACGCGTAC ((((.((....)).))))
folding enthalpy [1]: -40.1 kcal/mol | Tm [2]: 48.3 °C

CGCCAACGGAAACGTGCG (((..(((....))))))
folding enthalpy [1]: -26 kcal/mol | Tm [2]: 45.5 °C

GCATACGAAAGTAGGTGC ((((((....)))..)))
folding enthalpy [1]: -27.1 kcal/mol | Tm [2]: 40.4 °C

GAGCCGCGAAAGCGTCTC (((.(((....))).)))
folding enthalpy [1]: -22.4 kcal/mol | Tm [2]: 54.3 °C

GTGTAGCGAAAGCTCAC (((.(((....))))))
folding enthalpy [1]: -23.2 kcal/mol | Tm [2]: 51.8 °C

GATCAAGGATTGATC ((((((...))))))
folding enthalpy [1]: -38.8 kcal/mol | Tm [2]: 49.8 °C

GTATTGCCGAAAGGCTAC (((..(((....))))))
folding enthalpy [1]: -3.24 kcal/mol | Tm [2]: 50 °C

GAGAGCGAAAGCTCACTC ((((((....)))..)))
folding enthalpy [1]: -12 kcal/mol | Tm [2]: 55.5 °C

GTGCACGAAAGTGGACAC ((((((....)))..)))
folding enthalpy [1]: -15.2 kcal/mol | Tm [2]: 52.6 °C

GCAAGTCGAAAGACTGC (((.(((....))))))
folding enthalpy [1]: -25.8 kcal/mol | Tm [2]: 57.1 °C

GCCAAGCGAAAGCTGTGC ((..(((....)))..))
folding enthalpy [1]: -17.4 kcal/mol | Tm [2]: 46.4 °C

AGGGTGAAAACCCT (((((....)))))
folding enthalpy [1]: -19.3 kcal/mol | Tm [2]: 53.9 °C

GATCCTGTTGAGGATC ((((((....))))))
folding enthalpy [1]: -33.9 kcal/mol | Tm [2]: 53.2 °C

GGGCAGCGAAAGCTACCC (((.(((....))).)))
folding enthalpy [1]: -31.2 kcal/mol | Tm [2]: 57.1 °C

GTTCTCCCGAAAGGGAAC (((..(((....))))))
folding enthalpy [1]: -9.91 kcal/mol | Tm [2]: 30.6 °C

GTGCACGAAAGTGACCAC ((((((....)))..)))
folding enthalpy [1]: -12.7 kcal/mol | Tm [2]: 41.3 °C

GATCTTGGGGAAGATC ((((((....))))))
folding enthalpy [1]: -29.1 kcal/mol | Tm [2]: 40.8 °C

GCTTAAGGAAACCTAAGC (((((.(....).)))))
folding enthalpy [1]: -22.8 kcal/mol | Tm [2]: 35.7 °C

GCTACGCGAAAGCGTTGC ((.((((....)))).))
folding enthalpy [1]: -27.2 kcal/mol | Tm [2]: 65 °C

GGTTCCGAAAGGATGACC ((((((....)))..)))
folding enthalpy [1]: -18.5 kcal/mol | Tm [2]: 38.2 °C

GGCTTCGAAAGAAAGCC ((((((....))).)))
folding enthalpy [1]: -38.1 kcal/mol | Tm [2]: 55 °C

GTACGCGGAAACGCGTGC (.(((((....))))).)
folding enthalpy [1]: -15.4 kcal/mol | Tm [2]: 60.9 °C

GATCAATTCCTTGATC ((((((....))))))
folding enthalpy [1]: -35.3 kcal/mol | Tm [2]: 45.4 °C

GTCTGACGAAAGTCTGAC (((.(((....))).)))
folding enthalpy [1]: -34 kcal/mol | Tm [2]: 57.2 °C

GCCATCGAAAGATATGGC ((((((....)))..)))
folding enthalpy [1]: -32 kcal/mol | Tm [2]: 46.6 °C

GCAAAGCGAAAGCTGGGC ((..(((....)))..))
folding enthalpy [1]: -18.9 kcal/mol | Tm [2]: 55.6 °C

GCGATGCGAAAGCACGC (((.(((....))))))
folding enthalpy [1]: -23.4 kcal/mol | Tm [2]: 68.4 °C

GATCTCGAGTGAGATC ((((((....))))))
folding enthalpy [1]: -35.7 kcal/mol | Tm [2]: 51.8 °C

GGCGTTCGAAAGAAGCC (((.(((....))))))
folding enthalpy [1]: -23.2 kcal/mol | Tm [2]: 50.8 °C

GTTCACGAAAGTGATAAC ((((((....)))..)))
folding enthalpy [1]: -10.8 kcal/mol | Tm [2]: 35 °C

GGAGTCCGAAAGGATTCC (((.(((....))).)))
folding enthalpy [1]: -47.8 kcal/mol | Tm [2]: 55.7 °C

GTTAACGGAAACGCTAAC ((((.((....)).))))
folding enthalpy [1]: -28.1 kcal/mol | Tm [2]: 36.2 °C

GCAACTGGAAACAGTCGC ((.((((....)))).))
folding enthalpy [1]: -33 kcal/mol | Tm [2]: 45.9 °C

GATCACGAAAGTGCAATC ((((((....)))..)))
folding enthalpy [1]: -10 kcal/mol | Tm [2]: 28.1 °C

GATCGTCATACGATC ((((((...))))))
folding enthalpy [1]: -33.8 kcal/mol | Tm [2]: 57.5 °C

Source: the array DNA melting data of Ke et al. (doi:10.1101/2024.01.08.574731)
